# Reference: PubChem BioAssay AID822 (SRMLSC, 2007)
# Calls of active or inactive are those of the source.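 Rule for the calls: active = half-maximal effective dose for blocking growth of human endothelial cells at most 100 µM; inactive = the rest.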
# Test system: HUVEC proliferation, viability ATP luminescence
# Assay: growth suppression of umbilical vein endothelial cells – cell-based, HUVEC, ATP luminescence, dose response (AID 822);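 note: cells exposed to compound for 72 h before the ATP read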
# How it was run: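 Material: HUVEC. Input: 1250 cells per well. Medium: endothelial basal medium (EBM) with 2% fetal bovine serum, collagen-coated wells. Compound: 0.039–20 µM, 0.2% DMSO. Times: compound treatment 72 h, 37 °C. Technique: CellTiter-Glo ATP luminescence. Read-out basis: % viability and fitted EC50. Format: collagen-coated multiwell plates.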
row,SMILES,EC50
1,C#CCn1c(=NC(=O)c2ccc(Br)s2)sc2cccc(OC)c21,12.2 µM
2,O=C(Cn1c(=O)n(CCCC(=O)NC2CCCC2)c(=O)c2ccccc21)NCCC1=CCCCC1,18.1 µM
3,COc1ccc2[nH]c(=O)c(CN(C3CCCCC3)C(c3nnnn3Cc3ccco3)C(C)C)cc2c1 (stereo not drawn),8.72 µM
4,Nc1c(C(=O)NCc2ccc(F)cc2)c2nc3ccccc3nc2n1CCCN1CCOCC1,10.4 µM
5,Cc1ccc(N=Nc2c(C)[nH][nH]c2=O)c(C)c1,7.59 µM
6,Cc1ccc2[nH]c(=O)c(C3C(C#N)=C(N)Oc4c3ccc3cccnc43)cc2c1 (stereo not drawn),9.52 µM
7,CCCCOc1ccc(C(=O)C(CN2CCOCC2)c2ccccc2)cc1 (stereo not drawn),3.08 µM
8,Cc1ccc2[nH]c3c(N4CCN(Cc5ccccc5)CC4)ncnc3c2c1,8.08 µM
9,Cc1cc(/C=N/n2cnnc2)c(C)n1-c1ccc(OCc2ccc(Cl)cc2Cl)cc1,4.39 µM
10,CC1CCc2sc3nc(N4CCN(CCO)CC4)n4ncnc4c3c2C1 (stereo not drawn),19.6 µM
11,Cc1cccnc1Nc1nc(-c2ccc(O)cc2O)cs1,10.3 µM
12,CCOC(=O)COc1ccc(S(=O)(=O)NCCC2=CCCCC2)cc1,11.9 µM
13,O=c1[nH]c(=O)n(Cc2ccccc2)c2nc(-c3ccco3)cc(C(F)(F)F)c12,17 µM
14,Cc1ccc2nc(NC(=O)CSc3ncnc4c3oc3ccccc34)sc2c1,5.79 µM
15,Oc1c(I)cc(Cl)c2cccnc12,1.94 µM
16,Oc1ccc(Nc2nc(-c3ccc4ccccc4c3)cs2)cc1,5.83 µM
17,Cc1nc(Nc2ccc3c(c2)OCCO3)c2nnn(Cc3ccccc3Cl)c2n1,7.13 µM
18,O=C(CCC1COc2ccccc2O1)Nc1ccc(Cl)cn1 (stereo not drawn),17.6 µM
19,Cc1ccc(C(C)C)c(OCC(=O)Nc2ccc3c(c2)nc(CN2CCCC2)n3C)c1,14.6 µM
20,c1ccc(CC2CCN(C3=Nc4cccc5cccc3c45)CC2)cc1,3.02 µM
21,Cn1cc(/C=N/n2cnc3scc(-c4ccccc4)c3c2=O)c2ccccc21,4.94 µM
22,COC(=O)COc1ccc(S(=O)(=O)NCCC2=CCCCC2)cc1Cl,9.76 µM

row,SMILES,EC50
1,Cc1cc(/C=C2\C(=N)N3C(SCc4ccccc4)=NSC3=NC2=O)c(C)n1Cc1ccccc1,5.4 µM
2,COc1ccccc1-c1nnc2n1N=C(c1ccc(O)c(O)c1)CS2,0.847 µM
3,Cc1cc(C)n(-c2nc(NCCC(C)C)c3c4c(sc3n2)COC(C)(C)C4)n1,14.5 µM
4,C=CCOC(=O)C1=C(C)NC(SCC(=O)Nc2ccc(C)c(Cl)c2)=C(C#N)C1c1ccco1 (stereo not drawn),20.1 µM
5,CN(C)c1ccc(/C=C(\C#N)C(=O)Nc2nc3c(s2)CCN(Cc2ccccc2)C3)cc1,3.88 µM
6,CC(=O)SC(C[N+](=O)[O-])c1cn(C(C)=O)c2ccccc12 (stereo not drawn),6.72 µM
7,C=CCOC(=O)C1=C(C)NC(SCC(=O)Nc2nccs2)=C(C#N)C1c1cccs1 (stereo not drawn),6.19 µM
8,COc1ccc(-n2nnnc2S(=O)(=O)CC(=O)N2CCCCC2)cc1,7.76 µM
9,O=C(Nc1ccccc1)c1cccc(-c2nnc(-c3ccccc3)o2)c1,10.6 µM
10,CN(C)c1ccc(-c2nn3c(-c4ccc(Cl)cc4Cl)nnc3s2)cc1,14.8 µM
11,CC(=O)n1cc(-c2ccncc2)c2ccccc21,> 10 µM (inactive)
12,Cc1cc(C)c2oc(-c3ccc(Cl)c(NC(=O)c4ccc(C#N)cc4F)c3)nc2c1,10.9 µM
13,Cn1c(CNc2cccc(Cl)c2)nnc1SCC(=O)OC1CCCCC1,11.1 µM
14,Cc1ccccc1N1C(=O)CC(Sc2nnc(-c3ccccc3)o2)C1=O (stereo not drawn),15.2 µM
15,CC(=O)Nc1ccc(S(=O)(=O)N2CCN(c3nc(NC4CCCC4)c4ccccc4n3)CC2)cc1,4.96 µM
16,Nc1nc(Nc2cccc3ccccc23)nc(C2CCCC2=O)n1 (stereo not drawn),11.4 µM
17,CC(=O)C(C(C)=O)c1c(Cl)c(O)c(O)c2c(C(=O)c3ccccc3)coc12,5.38 µM
18,CCn1c(=O)cc(C(=O)OC)sc1=Nc1ccc(F)c(F)c1,11.7 µM
19,COc1c(F)c(F)c(C(=O)Nc2ccc(N3CCN(Cc4ccccc4)CC3)cc2)c(F)c1F,10.9 µM
20,C=C(C)COc1ccc(-c2n[nH]c(C)c2Oc2ccccc2OC)c(O)c1,10.9 µM
21,Cc1ccccc1CS(=O)(=O)c1nnc([C@H](CC(C)C)NC(=O)OC(C)(C)C)o1,12 µM
